# Most compounds without a hit are left out; they make up all but 2.2% or so of the library.
# Statin myotox sup = suppressors of statin myotoxicity in C2C12 myotubes, primary screen, cell-based, single point, plate reader; C2C12 myotubes + simvastatin, ATP luminescence, 48 h; scaled: DMSO 0, geranylgeraniol control 100; rescue of ATP level, % at 7.49 µM; hit rate 0.78% among 330,000; AID 602340, 2012;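 active = mean ATP rescue above about 67%, or every replicate alone reaching that limit, limit read from the data, passing the limit was not always enough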;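 note: myotubes were challenged with 10 µM simvastatin during compound exposure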
# E-selectin induc = E-selectin induction in HUVECs, primary screen, imaging, HUVEC, immunofluorescence imaging, single point; P16581; normalized: neutral wells 0, TNF-alpha wells 100; activation, % at 7.58 µM; hit rate 0.37% among 260,000; AID 686992, 2013;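 active = mean E-selectin-positive cell signal at least 10% of the positive control, reached in at least 60% of replicates, without over 20% cell loss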
# Target sequence (P16581 whole entry, looked up): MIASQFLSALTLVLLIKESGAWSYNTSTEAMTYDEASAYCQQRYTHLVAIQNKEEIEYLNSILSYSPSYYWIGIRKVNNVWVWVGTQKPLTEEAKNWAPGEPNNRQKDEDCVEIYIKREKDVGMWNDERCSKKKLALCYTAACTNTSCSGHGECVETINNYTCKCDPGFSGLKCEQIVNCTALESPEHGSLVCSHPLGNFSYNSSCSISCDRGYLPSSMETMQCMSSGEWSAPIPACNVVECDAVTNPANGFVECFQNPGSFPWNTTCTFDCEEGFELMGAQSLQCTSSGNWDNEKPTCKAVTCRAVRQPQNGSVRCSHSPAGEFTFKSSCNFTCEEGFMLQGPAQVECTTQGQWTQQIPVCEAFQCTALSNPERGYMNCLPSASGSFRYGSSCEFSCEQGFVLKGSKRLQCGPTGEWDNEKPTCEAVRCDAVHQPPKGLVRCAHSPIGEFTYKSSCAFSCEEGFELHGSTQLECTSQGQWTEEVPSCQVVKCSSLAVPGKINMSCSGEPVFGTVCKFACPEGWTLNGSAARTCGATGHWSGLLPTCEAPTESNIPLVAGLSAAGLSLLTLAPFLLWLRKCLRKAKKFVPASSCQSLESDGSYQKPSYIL
#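 Read-out: % PE-positive cells | Test system: HUVEC | Doses: One compound dose added by pin transfer | Buffer or medium: EGM-2 over gelatin coat | Signal: Immunofluorescence imaging | Benchmarks: TNF-alpha, DMSO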
# DENV2 CPE rescue = inhibitors of DENV2 cytopathic effect, primary screen, cell-based, plate reader, single concentration; DENV2-infected cells, cytopathic effect rescue; hit rate 1.7% among 350,000; CPE inhibition, % at 9.99 µM; AID 651640, 2012; in the data active = CPE inhibition above about 20%, passing the limit was not always enough; tested in BHK-21 cells;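 note: 0% = median of neutral control wells and 100% = median of positive control wells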
# The depositor's hits bear a star; nt = not tested or not shown.
SMILES,Statin myotox sup,E-selectin induc,DENV2 CPE rescue
CO[C@@H]1CC[C@H]2CCN(C)C(=O)[C@@H](C)N(C)C(=O)c3cc(C#N)ccc3OC[C@@H]1O2,5.9,-0.1,6.5
COc1ccc(NC(=O)N(C)C[C@H]2OCCCC[C@@H](C)Oc3ccc(NC(=O)CCC(F)(F)F)cc3C(=O)N([C@H](C)CO)C[C@H]2C)cc1,20.5,-0.1,-3.2
OC(CN1CCN(c2cccc(Cl)c2)CC1)c1ccccc1 (centres undefined),10.7,-0.3,9.0
O=C(c1ccccc1)N1CCN(C(=O)C2CC2)CC1,33.9,0.6,-4.3
C[C@H]1CN([C@@H](C)CO)C(=O)c2cc(NC(=O)c3ccncc3)ccc2O[C@H]1CN(C)C(=O)Nc1cccc2ccccc12,13.5,-7.2,9.9
O=C(C1CCCCC1)N1CC2(C1)[C@@H](c1ccccc1)[C@@H](CO)N2Cc1ccccc1F,nt,0.1,32.0*
COc1ccc(Cc2nc(C(=O)NCc3ccccc3OC)cs2)cc1,-31.0,nt,nt
Cc1noc(C)c1NC(=O)N(C)C[C@@H]1Oc2ccc(NS(=O)(=O)c3cccs3)cc2C(=O)N([C@@H](C)CO)C[C@@H]1C,-5.5,9.3,1.7
COc1cccc(NC(=S)NN2CCN(C)CC2)c1,-9.2,nt,nt
C[C@H]1CN([C@@H](C)CO)C(=O)c2cc(C3=CCCCC3)cnc2O[C@@H]1CN(C)C(=O)c1ccncc1,25.0,-0.6,-3.4
C[C@@H]1CN([C@H](C)CO)C(=O)Cc2cc(NC(=O)Nc3ccc(C(F)(F)F)cc3)ccc2O[C@H]1CN(C)Cc1ccc(Oc2ccccc2)cc1,31.9,445.6*,2.8
C[C@@H]1CCCCO[C@H](CN(C)Cc2ccncc2)[C@H](C)CN([C@H](C)CO)C(=O)c2cc(NC(=O)CCC(F)(F)F)ccc2O1,-3.2,-0.2,-2.1
CC(C)NC(=O)N(C)C[C@H]1OCCCC[C@H](C)Oc2ccc(NS(=O)(=O)c3ccc(F)cc3)cc2C(=O)N([C@H](C)CO)C[C@@H]1C,nt,0.2,-10.4
O=C(C[C@H]1CC[C@H]2[C@@H](COC[C@@H](O)CN2C(=O)c2ccc3c(c2)OCO3)O1)NCCN1CCCC1,nt,0.0,27.1*
C[C@@H]1CCCCO[C@@H](CN(C)CC2CCCCC2)[C@H](C)CN([C@@H](C)CO)C(=O)c2cc(NS(=O)(=O)c3ccc(Cl)cc3)ccc2O1,nt,0.0,-23.9
Cc1noc(C)c1NC(=O)N(C)C[C@H]1Oc2c(NC(=O)c3ccc(-c4nccs4)cc3)cccc2C(=O)N([C@H](C)CO)C[C@@H]1C,-18.1,nt,-8.7
C[C@H](CO)N1C[C@H](C)[C@H](CN(C)C)Oc2ccc(NS(=O)(=O)c3ccc(F)cc3)cc2C1=O,-18.8,0.0,28.6*
CCCc1cn(CC[C@H]2CC[C@H](NC(=O)C3CC3)[C@H](CO)O2)nn1,2.4,0.8,-5.3
C[C@@H]1CN([C@@H](C)CO)C(=O)Cc2cc(NS(=O)(=O)c3ccc(Cl)cc3)ccc2O[C@H]1CN(C)S(=O)(=O)c1cccs1,-6.3,6.1,-4.4
CC(C)NC(=O)N(C)C[C@H]1Oc2c(NC(=O)Nc3cccc4ccccc34)cccc2C(=O)N([C@H](C)CO)C[C@@H]1C,-8.8,0.2,-1.6
CC(C)c1cn(CC[C@@H]2CC[C@@H](NC(=O)C3CCOCC3)[C@H](CO)O2)nn1,nt,0.9,-10.2
O=C(C[C@@H]1CC[C@@H](NC(=O)c2ccc(F)cc2)[C@@H](CO)O1)NCCc1ccncc1,2.2,0.8,23.3*
CN(C)CC(=O)N1[C@H](CO)[C@@H](c2ccccc2)C12CN(C(=O)C1CCCC1)C2,nt,0.0,51.2*
O=C(NC1CCCC1)N1CCCCN2[C@H](CO)[C@@H](c3ccc(-c4cncnc4)cc3)[C@H]2C1,nt,0.0,-3.8
O=C(CN1CCOCC1)N1[C@@H](CO)[C@@H]2c3ccccc3NC[C@@H]21,-4.3,0.1,-0.9
SMILES,Statin myotox sup,E-selectin induc,DENV2 CPE rescue
COc1ccc(CN(C)C[C@H]2Oc3ccc(NC(=O)Nc4c(C)noc4C)cc3C(=O)N([C@@H](C)CO)C[C@H]2C)cc1,6.1,239.1*,12.2
C[C@@H]1CN([C@H](C)CO)C(=O)Cc2cc(NC(=O)CCC(F)(F)F)ccc2O[C@@H]1CN(C)S(C)(=O)=O,20.8,38.8*,nt
CCOc1cccc(C=NNc2ccc(S(=O)(=O)Nc3ccccc3C(=O)O)cc2[N+](=O)[O-])c1O,109.3*,2.0,1.5
COc1ccc(NC(=O)CN2c3cccc4cccc(c34)S2(=O)=O)cc1,98.7*,nt,nt
C[C@@H]1CN([C@H](C)CO)C(=O)Cc2cc(NC(=O)Nc3ccc(C(F)(F)F)cc3)ccc2O[C@H]1CN(C)S(=O)(=O)c1ccccc1,nt,1.7,1.6
COc1ccccc1-c1ccc2c(c1)[C@H]1[C@H](CCN1C(=O)C1CC1)[C@@H](CO)N2,48.0,0.3,-6.6
Cn1ccnc1SCC(=O)Nc1cccc(C#N)c1,3.3,-0.1,87.3*
C[C@@H]1CCCCO[C@H](CN(C)C(=O)CCCN(C)C)[C@H](C)CN([C@@H](C)CO)C(=O)c2cc(NC(=O)Nc3ccc(C(F)(F)F)cc3)ccc2O1,5.8,-0.2,-12.2

# Assay outcomes from PubChem.
